Each structure is given as a SMILES string. Active and inactive are the calls of the source. The rule behind the calls is not given here.

Data set [1] relates to MGC-803. The experiment in a line: Induction of apoptosis in human MGC803 cells assessed as chromatin condensation at 0.25 to 1 uM after 12 hrs by Hoechst 33258 staining-based fluorescence microscopy. The class given is functional, cell-based. Summed up: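 MGC-803 cells seeded at 8×10^3 cells/well, treated 12 h at 0, 0.25, 0.5 or 1.0 µmol/L; cells collected, fixed, stained 20 min with Hoechst 33258, washed with PBS; nuclear shrinkage, chromatin condensation, intense fluorescence and fragmentation scored by fluorescence microscopy.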

The subject of a further data set is HEK293. Description: Cytotoxicity against human HEK293 cells up to 70 uM after 72 hrs by MTT assay. The class given is cell-based. As to conditions: hek293, 72 h. Summed up: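 HEK293 cells seeded at 5×10^3 per well, grown 24 h at 37°C, then medium replaced with compound-containing medium over a concentration range; 72 h exposure; MTT (5 mg/mL stock) added for 4 h at 37°C, formazan dissolved in DMSO, absorbance read at 570 nm. Triplicate per concentration, experiment repeated three times.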
For orientation: Formazan colour is commonly taken as a measure of viable cells.

Data set [2] deals with MGC-803. The experiment in a line: Cell cycle arrest in human MGC803 cells assessed as reduction in S phase accumulation after 12 to 24 hrs by propidium iodide staining-based flow cytometry. The format is functional. Summed up:
(§1)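 Exponentially growing MGC-803 cells (5×10^5) treated at 0, 0.25, 0.5 or 1.0 µmol/L for 12 or 24 h; cells collected, fixed in ice-cold 70% ethanol, treated with buffer containing RNAse A and 0.1% Triton X-100, stained with PI; DNA content analysed by flow cytometry to give percentages of cells in G1, S and G2/M phases.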
(In general: Flow cytometry measures light scatter and fluorescence of single cells or particles in a stream.)

Data set [3] concerns MGC-803. Description: Cell cycle arrest in human MGC803 cells assessed as accumulation at G2/M phase at 1 uM after 24 hrs by propidium iodide staining-based flow cytometry. The format is functional. Summed up: as §1
Data set [4] concerns MGC-803. Description: Cell cycle arrest in human MGC803 cells assessed as accumulation at S phase at 0.5 uM after 24 hrs by propidium iodide staining-based flow cytometry. The class given is functional. The procedure, abridged: as §1
The subject of data set [5] is MGC-803. The experiment in a line: Cell cycle arrest in human MGC803 cells assessed as accumulation at S phase at 0.5 uM after 12 hrs by propidium iodide staining-based flow cytometry. The format is functional. The procedure, abridged:
as §1

Data set [6] relates to MGC-803. The experiment in a line: Cell cycle arrest in human MGC803 cells assessed as accumulation at G0/G1 phase at 0.5 uM after 24 hrs by propidium iodide staining-based flow cytometry. The class given is functional. Summed up:
as §1

In data set [7] the test system is MGC-803. The experiment in a line: Cell cycle arrest in human MGC803 cells assessed as accumulation at G0/G1 phase at 0.25 uM after 12 hrs by propidium iodide staining-based flow cytometry. The format is functional. The procedure, abridged: as §1
Data set [8] deals with MGC-803. Description: Induction of apoptosis in human MGC803 cells assessed as late apoptotic cells at 1 uM after 12 hrs by AnnexinV-FITC/propidium iodide staining-based flow cytometry (reference value: 3.0 %). The format is functional.
Data set [9] concerns MGC-803. The experiment in a line: Induction of apoptosis in human MGC803 cells assessed as late apoptotic cells at 0.25 uM after 12 hrs by AnnexinV-FITC/propidium iodide staining-based flow cytometry (reference value: 3.0 %). The class given is functional.
In data set [10] the test system is MGC-803. The experiment in a line: Induction of apoptosis in human MGC803 cells assessed as early apoptotic cells at 0.25 uM after 12 hrs by AnnexinV-FITC/propidium iodide staining-based flow cytometry (reference value: 2.8 %). The class given is functional.
Data set [11] concerns MGC-803. The experiment in a line: Induction of apoptosis in human MGC803 cells assessed as viable cells at 1 uM after 12 hrs by AnnexinV-FITC/propidium iodide staining-based flow cytometry (reference value: 91.9 %). The class given is functional. As to conditions: MGC-803, 12 h, read-out: Activity.

`CC(C)NC(=O)N1CCN(C(=S)SCc2cn(Cc3ccc(F)cc3)nn2)CC1`: the outcome with MGC-803 [1] was Active. For the same compound, the Activity result in the data set with HEK293 is “Non-toxic”; in the data set with MGC-803 [2], “Dose-dependent effect”; with MGC-803 [3] it was 79.02%; in the data set with MGC-803 [4] it was 20.57%; in the data set on MGC-803 [5] it was 32.65%; with MGC-803 [6], 4.91%. Further, the Activity with MGC-803 [7] stood at 37.35%; in the data set with MGC-803 [8], 2.4%; with MGC-803 [9], 2.2%; with MGC-803 [10] it was 9.2%. In addition, the viability at 1 µM with MGC-803 [11] was 65%.

For the origin of these results see ChEMBL document CHEMBL2390884, “Design, synthesis and antiproliferative activity studies of novel 1,2,3-triazole-dithiocarbamate-urea hybrids” (Eur J Med Chem, 2013).
